The source of these data is ChEMBL document CHEMBL1649215, “In vitro activities of trioxaquines against Schistosoma mansoni” (2009).

The source made the active and inactive calls. No cut-off for these calls is given here.

In test [1] the test system is Schistosoma mansoni. Description: Antiparasitic activity against Schistosoma mansoni assessed as parasite death at 300 ug/ml. The class given is functional. The procedure, abridged: (§1)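 Schistosomula (day 21) and adults (day 49) were taken from percutaneously infected Swiss OF1 mice. Compounds were serially diluted in DMSO, with the last step into RPMI containing Tween 80, and worms were exposed across a concentration and time range. Survival was recorded and groups compared by pairwise log-rank tests (α = 1%).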

For test [2], the system named is Schistosoma mansoni. Description: Antiparasitic activity against Schistosoma mansoni larva assessed as reduction of body contractility and movement at 5 ug/ml. In kind it is functional, organism-based. The procedure, abridged:
(§2)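 Brazilian S. mansoni maintained in Swiss OF1 mice. Schistosomula recovered 21 days after percutaneous infection with 400 cercariae, and adults 49 days after 120 cercariae. Final concentration was 5 µg/ml for larvae and 50 µg/ml for adults, in RPMI/Tween 80/DMSO (1,000/0.95/3.8). Survival was followed over time and compared by pairwise log-rank tests (α = 1%).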

Test [3] relates to Schistosoma mansoni. Description: Antiparasitic activity against Schistosoma mansoni assessed as parasite death at 10 ug/ml. In kind it is functional. A digest of the protocol:
as §1

In test [4] the test system is Schistosoma mansoni. Description: Antiparasitic activity against Schistosoma mansoni assessed as parasite death at 100 ug/ml. The class given is functional. The procedure, abridged: as §1
Test [5] relates to Schistosoma mansoni. Description: Antiparasitic activity against Schistosoma mansoni larva assessed as reduction of body contractility and movement at 5 ug/ml within 7 hrs. The class given is functional, organism-based. A digest of the protocol:
as §2

Test [6] concerns Schistosoma mansoni. Put plainly: Antiparasitic activity against Schistosoma mansoni adult worm assessed as reduction of body contractility and movement at 50 ug/ml. The class given is functional, organism-based. A digest of the protocol: as §2
Test [7] relates to Schistosoma mansoni. Description: Antiparasitic activity against Schistosoma mansoni assessed as parasite death at 5 ug/ml. The class given is functional. A digest of the protocol: as §1
Test [8] relates to Schistosoma mansoni. Put plainly: Antiparasitic activity against Schistosoma mansoni larva assessed as reduction of body contractility and movement at 5 ug/ml.
In test [9] the test system is Schistosoma mansoni. Description: Antiparasitic activity against Schistosoma mansoni adult worm assessed as reduction of body contractility and movement at 50 ug/ml.
For test [10], the system named is Schistosoma mansoni. Description: Antiparasitic activity against Schistosoma mansoni adult worm assessed as reduction of body contractility and movement at 50 ug/ml within 7 hrs.

Take `C[C@H]1[C@H](OC(=O)CCC(=O)O)O[C@@H]2O[C@@]3(C)CC[C@H]4[C@H](C)CC[C@@H]1[C@@]24OO3` [ARTESUNATE]: in the test with Schistosoma mansoni [1], the Activity was determined as 100%.

Regarding `Clc1ccc2c(N[C@H]3CC[C@H](NC4CCC5(CC4)OCC4(CCCC4)OO5)CC3)ccnc2c1` (stereo partly specified), the outcome with Schistosoma mansoni [2], in the test with Schistosoma mansoni [5], in the test on Schistosoma mansoni [6], in the test on Schistosoma mansoni [8], in the test with Schistosoma mansoni [9] and in the test on Schistosoma mansoni [10] was Active. For the same molecule, the Activity with Schistosoma mansoni [3], in the test with Schistosoma mansoni [4], in the test with Schistosoma mansoni [1] and in the test with Schistosoma mansoni [7] was 100% each time.

With `CC1(C)COC2(CCC(N[C@H]3CC[C@H](Nc4ccnc5cc(Cl)ccc45)CC3)CC2)OO1` (stereo partly specified), the result in the test on Schistosoma mansoni [2], in the test with Schistosoma mansoni [5], with Schistosoma mansoni [6], in the test on Schistosoma mansoni [8], in the test on Schistosoma mansoni [9] and in the test on Schistosoma mansoni [10] was Active.

Regarding `O=C(C1CCCCC1)N1CC(=O)N2CCc3ccccc3C2C1` (stereo unspecified) [PRAZIQUANTEL], the result in the test with Schistosoma mansoni [2], with Schistosoma mansoni [6], with Schistosoma mansoni [8] and with Schistosoma mansoni [9] was Active. For the same molecule, the Activity with Schistosoma mansoni [3] and in the test with Schistosoma mansoni [7] was 100% in each case.

In the case of `Clc1ccc2c(NCCN3CCC4(CC3)OCC3(CCCCC3)OO4)ccnc2c1`, the outcome in the test on Schistosoma mansoni [2], in the test with Schistosoma mansoni [6], in the test on Schistosoma mansoni [8], in the test on Schistosoma mansoni [9] and in the test with Schistosoma mansoni [10] was Active.

`CN(C1CCC2(CC1)OCC(C)(C)OO2)[C@H]1CC[C@H](Nc2ccnc3cc(Cl)ccc23)CC1` (stereo partly specified): the result with Schistosoma mansoni [2], in the test on Schistosoma mansoni [6], in the test on Schistosoma mansoni [8] and in the test on Schistosoma mansoni [9] was Active. For the same molecule, the outcome with Schistosoma mansoni [5] and in the test on Schistosoma mansoni [10] was inactive.

Regarding `CO[C@H]1O[C@@H]2O[C@@]3(C)CC[C@H]4[C@H](C)CC[C@@H]([C@H]1C)[C@@]24OO3` [ARTEMETHER], the Activity in the test on Schistosoma mansoni [1] is listed as 100%.

With `CC1(C)COC2(CCC(N[C@H]3CC[C@H](Nc4ccnc5cc(C(F)(F)F)ccc45)CC3)CC2)OO1` (stereo partly specified), the result in the test with Schistosoma mansoni [2], in the test on Schistosoma mansoni [6], with Schistosoma mansoni [8], with Schistosoma mansoni [9] and in the test with Schistosoma mansoni [10] was Active.

As to `Clc1ccc2c(NCCN3CCC4(CC3)OCC3(CCCC3)OO4)ccnc2c1`, the outcome with Schistosoma mansoni [2], in the test on Schistosoma mansoni [5], in the test on Schistosoma mansoni [6], in the test on Schistosoma mansoni [8], with Schistosoma mansoni [9] and in the test on Schistosoma mansoni [10] was Active.
